Reference: ChEMBL document CHEMBL4020814, “Synthesis, Binding Mode, and Antihyperglycemic Activity of Potent and Selective (5-Imidazol-2-yl-4-phenylpyrimidin-2-yl)[2-(2-pyridylamino)ethyl]amine Inhibitors of Glycogen Synthase Kinase 3” (J Med Chem, 2017)

Assays:
[1] = AUC in po dosed diabetic ZDF rat; format: ADME, organism-based; settings: in vivo
[2] = test system: Rattus norvegicus; assay: Effect on plasma insulin level in lean ZDF fa/fa rat at 30 mg/kg dosed at 4.5 and 0.5 hrs prior to oral glucose challenge measured at -250 mins (reference value: 0.2 +/- 0.1 ng/ml); format: ADME, organism-based; settings: in vivo
[3] = Volume of distribution at steady state in iv dosed diabetic ZDF rat; format: ADME, organism-based; settings: in vivo, read-out: Vdss
Method in brief: (§1)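 ZDF (fa/fa) rats dosed intravenously; clearance and steady-state volume of distribution derived from plasma concentration–time data.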

[4] = species on record: Mus musculus; assay: Effect on insulin levels in streptozotocin-treated mouse fed with high fat diet; format: ADME; settings: in vivo
Method in brief: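 Mice on a high-fat diet with intermittent streptozotocin were dosed orally at −4.5 and −0.5 h before oral glucose challenge. Post-challenge glucose AUC and insulin were measured.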

[5] = test system: Rattus norvegicus; assay: Toxicity in diabetic ZDF rat assessed as increase in cyclin D1 mRNA levels in colon administered at 130 mg/kg/day infused over 20 hrs; format: organism-based; settings: in vivo
[6] = test system: Rattus norvegicus; assay: Toxicity in diabetic ZDF rat assessed as increase in cyclin D1 mRNA levels in lung administered at 130 mg/kg/day infused over 20 hrs; format: organism-based; settings: in vivo
[7] = test system: Rattus norvegicus; assay: Toxicity in diabetic ZDF rat assessed as increase in cyclin D1 mRNA levels in adipose tissue administered at 130 mg/kg/day infused over 20 hrs; format: organism-based; settings: in vivo
[8] = test system: Rattus norvegicus; assay: Effect on plasma glucose levels in lean ZDF fa/fa rat administered at 30 mg/kg dosed at 4.5 and 0.5 hrs prior to oral glucose challenge by oral glucose tolerance test; format: ADME, organism-based; settings: in vivo
[9] = test system: Mus musculus; assay: Effect on urine glucose levels in diabetic db/db mouse administered orally at 4.5 and 0.5 hrs prior to oral glucose challenge; format: ADME; settings: in vivo
[10] = test system: Rattus norvegicus; assay: Effect on plasma insulin level in obese ZDF fa/fa rat at 30 mg/kg dosed at 4.5 and 0.5 hrs prior to oral glucose challenge measured at -45 mins (reference value: 6.9 +/- 0.3 ng/ml); format: ADME, organism-based; settings: in vivo
[11] = test system: Rattus norvegicus; assay: Toxicity in diabetic ZDF rat assessed as increase in beta-catenin mRNA levels in colon administered at 130 mg/kg/day infused over 20 hrs; format: organism-based; settings: in vivo
[12] = test system: Rattus norvegicus; assay: Toxicity in diabetic ZDF rat assessed as increase in beta-catenin mRNA levels in liver administered at 130 mg/kg/day infused over 20 hrs; format: organism-based; settings: in vivo
[13] = test system: Rattus norvegicus; assay: Effect on plasma insulin level in obese ZDF fa/fa rat at 30 mg/kg dosed at 4.5 and 0.5 hrs prior to oral glucose challenge measured at 25 mins (reference value: 8.5 +/- 0.7 ng/ml); format: ADME, organism-based; settings: in vivo
[14] = test system: Rattus norvegicus; assay: Toxicity in diabetic ZDF rat assessed as increase in beta-catenin mRNA levels in lungs administered at 130 mg/kg/day infused over 20 hrs; format: organism-based; settings: in vivo
[15] = Plasma concentration in diabetic db/db mouse at 30 mg/kg administered at 4.5 and 0.5 hrs prior to oral glucose challenge measured 20 mins post second dose; settings: plasma
[16] = Clearance in iv dosed diabetic ZDF rat; format: ADME, organism-based; settings: in vivo; method in brief: as §1
[17] = test system: Rattus norvegicus; assay: Toxicity in diabetic ZDF rat assessed as increase in beta-catenin mRNA levels in brain administered at 130 mg/kg/day infused over 20 hrs; format: organism-based; settings: in vivo
[18] = target: Angiopoietin-1 receptor (Homo sapiens, UniProt Q02763)
[19] = test system: Rattus norvegicus; assay: Reduction in plasma insulin level in diabetic ZDF fa/fa rat at 30 mg/kg, po administered as single dose measured after 60 mins; format: ADME, organism-based; settings: in vivo, 1 h
Method in brief: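 Twelve-week-old male ZDF (fa/fa) rats with fasted basal glucose of 500–550 mg/dL, food removed 3–4 h before dosing. A single oral dose was given with vehicle 15% captisol. Plasma glucose and insulin were measured from serial tail-snip bleeds, n = 8/group, mean ± SEM.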

[20] = test system: Rattus norvegicus; assay: Effect on plasma insulin level in diabetic ZDF fa/fa rat assessed as plasma insulin levels at 5 mg/kg, iv prime dose with continuous infusion at 64 ug/kg/min for 4 days (reference value: 3.9 +/- 0.6 ng/ml); format: ADME, organism-based; settings: in vivo, 96 h
[21] = Half life in po dosed diabetic ZDF rat; format: ADME, organism-based; settings: in vivo
[22] = test system: Rattus norvegicus; assay: Effect on plasma insulin level in lean ZDF fa/fa rat at 30 mg/kg dosed at 4.5 and 0.5 hrs prior to oral glucose challenge measured at 25 mins (reference value: 0.4 +/- 0.1 ng/ml); format: ADME, organism-based; settings: in vivo
[23] = test system: Rattus norvegicus; assay: Effect on plasma insulin level in obese ZDF fa/fa rat at 30 mg/kg dosed at 4.5 and 0.5 hrs prior to oral glucose challenge measured at 60 mins (reference value: 7.8 +/- 0.8 ng/ml); format: ADME, organism-based; settings: in vivo
[24] = test system: Rattus norvegicus; assay: Effect on plasma insulin level in lean ZDF fa/fa rat at 30 mg/kg dosed at 4.5 and 0.5 hrs prior to oral glucose challenge measured at -45 mins (reference value: 0.2 +/- 0.1 ng/ml); format: ADME, organism-based; settings: in vivo
[25] = test system: Mus musculus; assay: Effect on insulin level in diabetic db/db mouse at 30 mg/kg administered at 4.5 and 0.5 hrs prior to oral glucose challenge; format: ADME, organism-based; settings: in vivo
Method in brief: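 db/db mice, 6–8 per group, fasted ~6 h (food removed 3 h before prebleed), dosed orally at −4.5 and −0.5 h relative to oral glucose (vehicle 10% captisol). Tail-snip blood glucose was read by glucometer or analyzer; plasma insulin was measured by ELISA.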

[26] = Half life in diabetic ZDF fa/fa rat at 8 mg/kg administered 4.5 and 0.5 hrs prior to oral glucose challenge; format: ADME, organism-based; settings: in vivo
[27] = test system: Mus musculus; assay: Effect on insulin level in diabetic ob/ob mouse administered at 30 mg/kg, po measured post glucose challenge; format: ADME, organism-based; settings: in vivo
Method in brief: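 ob/ob mice aged 9–10 weeks, 6–8 per group, given an oral glucose tolerance test with oral dosing at −4.5 and −0.5 h (vehicle captisol). Plasma glucose and insulin were measured after the glucose challenge. Values are mean ± SEM.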

[28] = test system: Rattus norvegicus; assay: Effect on plasma insulin level in obese ZDF fa/fa rat at 30 mg/kg dosed at 4.5 and 0.5 hrs prior to oral glucose challenge measured at -250 mins (reference value: 7.2 +/- 0.6 ng/ml); format: ADME, organism-based; settings: in vivo
[29] = test system: Rattus norvegicus; assay: Toxicity in diabetic ZDF rat assessed as increase in cyclin D1 mRNA levels in liver administered at 130 mg/kg/day infused over 20 hrs; format: organism-based; settings: in vivo
[30] = test system: Rattus norvegicus; assay: Toxicity in diabetic ZDF rat assessed as increase in cyclin D1 mRNA levels in brain administered at 130 mg/kg/day infused over 20 hrs; format: organism-based; settings: in vivo
[31] = test system: Rattus norvegicus; assay: Toxicity in diabetic ZDF rat assessed as increase in beta-catenin mRNA levels in adipose tissue administered at 130 mg/kg/day infused over 20 hrs; format: organism-based; settings: in vivo
[32] = Oral bioavailability in diabetic ZDF rat; format: ADME, organism-based; settings: in vivo
[33] = target: Casein kinase I isoform epsilon (Homo sapiens, UniProt P49674); assay: Inhibition of human CK1epsilon using biotin peptide substrate after 1 hr by scintillation counting method
[34] = Oral bioavailability in diabetic ZDF fa/fa rat at 8 mg/kg administered 4.5 and 0.5 hrs prior to oral glucose challenge; format: ADME, organism-based; settings: in vivo
[35] = test system: Rattus norvegicus; assay: Effect on plasma insulin level in lean ZDF fa/fa rat at 30 mg/kg dosed at 4.5 and 0.5 hrs prior to oral glucose challenge measured at 60 mins (reference value: 0.3 +/- 0.1 ng/ml); format: ADME, organism-based; settings: in vivo, 1 h
[36] = Cmax in po dosed diabetic ZDF rat; format: ADME, organism-based; set-up: route oral; settings: in vivo
[37] = Stability in human liver microsomes assessed as half life; format: ADME, microsome

Chain of Casein kinase I isoform epsilon (P49674 whole entry, canonical isoform): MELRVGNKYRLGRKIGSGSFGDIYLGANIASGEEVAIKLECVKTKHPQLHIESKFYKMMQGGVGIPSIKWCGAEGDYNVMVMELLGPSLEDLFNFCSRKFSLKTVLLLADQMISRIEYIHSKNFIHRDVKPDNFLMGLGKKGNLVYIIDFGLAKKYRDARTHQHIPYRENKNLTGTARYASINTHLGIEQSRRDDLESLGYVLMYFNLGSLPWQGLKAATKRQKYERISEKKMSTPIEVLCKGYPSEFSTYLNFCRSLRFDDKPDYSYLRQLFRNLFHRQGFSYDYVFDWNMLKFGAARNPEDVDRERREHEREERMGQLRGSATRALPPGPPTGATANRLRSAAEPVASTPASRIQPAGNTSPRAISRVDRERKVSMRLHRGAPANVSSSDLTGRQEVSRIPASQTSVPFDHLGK
Chain of Angiopoietin-1 receptor (Q02763 whole entry): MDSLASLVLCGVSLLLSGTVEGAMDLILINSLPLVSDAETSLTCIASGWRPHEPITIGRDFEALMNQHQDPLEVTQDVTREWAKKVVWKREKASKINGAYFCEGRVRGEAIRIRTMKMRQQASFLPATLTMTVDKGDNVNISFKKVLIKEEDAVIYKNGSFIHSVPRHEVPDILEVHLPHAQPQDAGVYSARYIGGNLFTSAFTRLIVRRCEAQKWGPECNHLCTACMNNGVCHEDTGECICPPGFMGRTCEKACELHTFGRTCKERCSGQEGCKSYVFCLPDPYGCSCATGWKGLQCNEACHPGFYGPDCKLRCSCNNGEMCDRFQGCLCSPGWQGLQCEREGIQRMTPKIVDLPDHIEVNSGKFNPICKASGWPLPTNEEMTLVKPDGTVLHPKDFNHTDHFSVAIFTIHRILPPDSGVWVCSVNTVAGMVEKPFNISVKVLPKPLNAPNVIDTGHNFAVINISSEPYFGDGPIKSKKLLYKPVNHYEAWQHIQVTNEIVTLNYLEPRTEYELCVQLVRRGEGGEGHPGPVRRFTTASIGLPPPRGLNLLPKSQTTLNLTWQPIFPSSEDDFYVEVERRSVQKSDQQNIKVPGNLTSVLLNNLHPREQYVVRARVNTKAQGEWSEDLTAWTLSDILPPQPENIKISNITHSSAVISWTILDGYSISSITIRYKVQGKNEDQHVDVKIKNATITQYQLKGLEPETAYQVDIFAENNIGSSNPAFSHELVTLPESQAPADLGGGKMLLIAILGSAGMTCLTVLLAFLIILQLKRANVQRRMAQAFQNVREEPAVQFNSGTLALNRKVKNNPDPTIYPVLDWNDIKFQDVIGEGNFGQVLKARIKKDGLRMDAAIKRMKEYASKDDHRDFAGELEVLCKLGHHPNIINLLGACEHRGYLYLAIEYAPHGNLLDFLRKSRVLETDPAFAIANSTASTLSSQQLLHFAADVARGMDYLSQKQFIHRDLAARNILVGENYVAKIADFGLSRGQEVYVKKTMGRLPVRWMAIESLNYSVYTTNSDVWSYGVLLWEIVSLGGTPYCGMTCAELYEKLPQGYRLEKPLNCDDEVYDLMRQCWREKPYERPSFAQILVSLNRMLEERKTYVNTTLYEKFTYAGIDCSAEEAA

AUC [1]: 1420 ng·h/mL
Activity [2]: 0.3 ng/mL
Vd [3]: 3.6 L/kg
Activity [10]: 5.3 ng/mL
Activity [13]: 4.8 ng/mL
concentration at 20 min [15]: 15000 ng/mL
clearance [16]: 43 mL/min/kg
IC50 [18]: > 5 µM
Activity [20]: 3.1 ng/mL
half-life [21]: 1.53 to 1.63 h
Activity [22]: 0.6 ng/mL
Activity [23]: 5.2 ng/mL
Activity [24]: 0.3 ng/mL
half-life [26]: 1.53 h
Activity [28]: 6.3 ng/mL
bioavailability [32]: 36 to 43%
IC50 [33]: > 5 µM
bioavailability [34]: 36%
Activity [35]: 0.4 ng/mL
Cmax [36]: 400 ng/mL
half-life [37]: 1.82 h
Compound: Cc1c[nH]c(-c2cnc(NCCNc3ccc(C#N)cn3)nc2-c2ccc(Cl)cc2Cl)n1 [LADUVIGLUSIB]
Activity [4]: Toxic
Activity [5]: Non-Toxic
Activity [6]: Non-Toxic
Activity [7]: Non-Toxic
Activity [8]: Non-Toxic
Activity [9]: Non-Toxic
Activity [11]: Non-Toxic
Activity [12]: Non-Toxic
Activity [14]: Non-Toxic
Activity [17]: Non-Toxic
Activity [19]: Toxic
Activity [25]: Non-Toxic
Activity [27]: Toxic
Activity [29]: Non-Toxic
Activity [30]: Non-Toxic
Activity [31]: Non-Toxic
